# Test results reported in ChEMBL document CHEMBL1150692, “Isolation and synthesis of a new bioactive ellagic acid derivative from Combretum yunnanensis” (J Nat Prod, 2003).
# pIC50: −log10 of the molar value.
# Columns and labels:
# P388 [1] = experiment: Cytotoxicity against mouse P388 cells after 3 days by MTT assay; type: functional, cell-based; conditions: P388, 72 h
# Method in brief: (§1)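 Incubated with sample at 37 °C for 3 or 4 days; viable cell number then estimated by MTT colorimetric assay.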
# KB = experiment: Cytotoxicity against human KB cells after 3 days by MTT assay; type: functional, cell-based; conditions: 72 h; method in brief: as §1
# B16 = experiment: Cytotoxicity against mouse B16 cells after 3 days by MTT assay; type: functional, cell-based; conditions: B16, 72 h; method in brief: as §1
# K562 [2] = experiment: Cytotoxicity against adriamycin-resistant human K562 cells after 3 days by MTT assay; type: functional, cell-based; conditions: K562, 72 h; method in brief: as §1
# Protease = Protease (Human immunodeficiency virus 1, UniProt Q9YQ12); experiment: Inhibition of HIV1 protease
# Sequence of Protease (Q9YQ12 whole entry): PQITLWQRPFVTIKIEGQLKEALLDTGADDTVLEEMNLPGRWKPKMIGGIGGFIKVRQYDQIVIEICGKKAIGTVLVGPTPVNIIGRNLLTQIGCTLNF
# K562 [3] = experiment: Cytotoxicity against human K562 cells after 3 days by MTT assay; type: functional, cell-based; conditions: K562, 72 h; method in brief: as §1
# HeLa = experiment: Cytotoxicity against human HeLa cells after 3 days by MTT assay; type: functional, cell-based; conditions: 72 h; method in brief: as §1
# P388 [4] = experiment: Cytotoxicity against adriamycin-resistant mouse P388 cells after 3 days by MTT assay; type: functional, cell-based; conditions: P388, 72 h; method in brief: as §1
# Mus musculus = experiment: Toxicity in mouse at 100 mg/kg, ip; type: organism-based; parameters: dose 100 mg/kg, route intraperitoneal; conditions: in vivo
pIC50 (Protease),Structure (SMILES),IC50 (P388 [1]),IC50 (KB),IC50 (B16),IC50 (K562 [2]),IC50 (K562 [3]),IC50 (HeLa),IC50 (P388 [4]),Activity (Mus musculus)
4.97,C[C@@H]1O[C@@H](Oc2cc3c(=O)oc4c(O)c(O)cc5c(=O)oc(c2O)c3c45)[C@H](O)[C@H](O)[C@H]1O [ESCHWEILENOL C],62 mg/L,98 mg/L,88 mg/L,67 mg/L,82 mg/L,86.5 mg/L,53 mg/L,
4.65,CC(=O)O[C@@H]1[C@@H](O)[C@@H](O)[C@H](Oc2cc3c(=O)oc4c(O)c(O)cc5c(=O)oc(c2O)c3c45)O[C@H]1C,52 mg/L,61 mg/L,52 mg/L,56 mg/L,80 mg/L,76 mg/L,19 mg/L,Non-toxic
